A selection: hits, their analogues and other compounds. The true share with any hit is near 2.9%.
DDE Tn6 FP inh: DD(E)-Tn6 binding inhibition, primary FP screen; P02675; inhibition, % at 8.3 µM; Fibrin DD(E) TRITC-Tn6 fluorescence polarization displacement; 370,000 tested, 0.21% active;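 active = inhibition above a per-campaign cutoff: mean of compounds within control limits plus 3 SD, cut at about 15% in these data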
Target sequence (P02675 whole entry, looked up): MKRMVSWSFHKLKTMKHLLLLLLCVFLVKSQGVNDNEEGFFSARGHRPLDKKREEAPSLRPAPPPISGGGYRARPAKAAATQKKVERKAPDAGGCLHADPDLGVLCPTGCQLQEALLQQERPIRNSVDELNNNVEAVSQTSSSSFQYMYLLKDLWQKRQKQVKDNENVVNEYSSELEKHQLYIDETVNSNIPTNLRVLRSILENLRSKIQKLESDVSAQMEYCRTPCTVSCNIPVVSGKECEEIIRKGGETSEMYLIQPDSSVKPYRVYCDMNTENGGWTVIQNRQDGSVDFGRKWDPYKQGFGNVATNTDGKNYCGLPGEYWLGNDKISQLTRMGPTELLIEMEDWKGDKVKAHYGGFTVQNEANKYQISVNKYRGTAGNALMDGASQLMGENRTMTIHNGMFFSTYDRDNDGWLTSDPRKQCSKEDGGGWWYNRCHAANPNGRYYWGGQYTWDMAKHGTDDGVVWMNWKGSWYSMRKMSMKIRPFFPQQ
CRFR2-BP antag: antagonists of CRF-binding protein/CRF-R2 receptor complex; HEK293 CRF-R2/CRF-BP, CRF-induced calcium fluorescence; AID 588475; inhibition, % at 11.8 µM; 350,000 tested, 0.59% active;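 active = inhibition of the ligand-induced calcium signal above about 50% at the single tested concentration, limit read from the data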
DDE Tn7 FP inh: disrupts Tn7 cyclic peptide binding to fibrin D-Dimer-E complex; inhibition, % at 8.3 µM; 370,000 tested, 0.13% active; AID 720508; FP displacement of FITC-Tn7 peptide from fibrin DD(E); 0% = median of compound wells per plate; P02675;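 active = inhibition above the mean of compounds falling within the control limits plus 3 SD of them, cut at about 14% in these data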
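System: human fibrin DD(E); quantity: Fibrin-DD(E) at 2 µM final; also added: fluorescent Tn7 probe at 0.1 µM; compound dosing: single nominal test concentration of 8.3 µM per compound; schedule: 10 min preincubation, 3 h with tracer, room temperature; detection: fluorescence polarization of the labelled Tn7 tracer; repeats: one replicate per compound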
CRFBP-R2 agonist: agonists of human CRF-binding protein/CRF-R2 receptor complex. HEK293 CRF-R2/CRF-BP, calcium dye fluorescence (FLIPR); percent of saturating CRF peptide response. activation, % at 13.2 µM. 350,000 tested, 0.46% active. AID 588473;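 active = activation of at least 50%, plus an integration ratio under a set limit after plate pattern correction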
proKLK7 act: proKLK7 (human) activation, primary screen; purified proKLK7, EDANS-DABCYL substrate fluorescence; 100% is mature enzyme control, 0% vehicle; activation, % at 7 µM; 370,000 tested, 0.9% active;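 active = activation above the mean of all tested compounds plus 3 SD, computed per campaign excluding outliers beyond control limits, cut at about 13% in these data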
Target sequence (P49862 whole entry, looked up): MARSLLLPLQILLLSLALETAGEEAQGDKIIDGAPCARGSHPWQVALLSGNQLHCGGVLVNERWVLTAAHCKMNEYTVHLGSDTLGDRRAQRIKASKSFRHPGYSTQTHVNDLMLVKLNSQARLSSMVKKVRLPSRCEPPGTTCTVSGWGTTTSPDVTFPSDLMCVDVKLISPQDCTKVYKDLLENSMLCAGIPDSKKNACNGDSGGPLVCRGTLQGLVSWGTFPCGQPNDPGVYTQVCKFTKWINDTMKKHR
CendR NRP1 mod: modulators of CendR peptide binding to human neuropilin-1; O14786; inhibition, % at 25 µM; AID 602438; 360,000 tested, 0.85% active; FAM-RPARPAR peptide binding to NRP-1, fluorescence polarization;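 active = inhibition or corrected inhibition above about 18%, plus a signal ratio from 0.5 to 1.5, limit read from the data, passing the limit was not always enough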
Large screens that a line does not name were inactive.

CC(C)CSc1nnc2[nH]c(=O)cc(N)n12	CRFR2-BP antag 96
CCCNC(=O)C(Cc1ccccc1)NC(=O)c1ccc(-c2ccccc2)cc1 (stereo not drawn)	none
COC(=O)C1CN(Cc2ccc(OC)cc2)CCS(=O)(=O)N1Cc1ccc(C(F)(F)F)cc1 (stereo not drawn)	none (no result: CRFR2-BP antag, CRFBP-R2 agonist, CendR NRP1 mod)
O=C(C[C@H]1C[C@H](C(=O)N2CCCCC2)[C@@]2(CCc3ccccc3)c3[nH]c4ccc(Cl)cc4c3CCN2C1=O)NCCN1CCOCC1	CRFBP-R2 agonist 57 (no result: DDE Tn6 FP inh, DDE Tn7 FP inh, proKLK7 act)
CN(CCO)c1cccc2c1S(=O)(=O)N(Cc1cn(Cc3ccccc3C(F)(F)F)nn1)Cc1ccccc1O2	none (no result: CRFR2-BP antag, CRFBP-R2 agonist, CendR NRP1 mod)
CC1CCC2(CC1)CCC2NCc1ccc(Cl)c(Cl)c1 (stereo not drawn)	none (no result: CRFR2-BP antag, CRFBP-R2 agonist, proKLK7 act, CendR NRP1 mod)
CNc1nc(Cl)nc(Nc2ccccc2)n1	CRFR2-BP antag 103
CC(C)[C@H](NC(=O)[C@H](C)NC(=O)OC(C)(C)C)C(=O)N1CCC2CCN(Cc3ccccc3)CC21 (stereo partly drawn)	none (no result: CRFR2-BP antag, CRFBP-R2 agonist, CendR NRP1 mod)
COC(=O)C1CN(Cc2ccc(C)cc2)CCS(=O)(=O)N1Cc1cn(Cc2ccccc2)nn1 (stereo not drawn)	none (no result: CRFR2-BP antag, CRFBP-R2 agonist, CendR NRP1 mod)
CC(=O)Nc1cc(OC(C)=O)c2nonc2c1OC(C)=O	proKLK7 act 40
CN(C)CCCNC(=O)c1c(N)[nH]c(C(=O)c2ccc(Br)cc2)c1-c1ccc(Br)cc1	none (no result: CRFR2-BP antag, CRFBP-R2 agonist, CendR NRP1 mod)
O=C(Nc1cccc(Br)c1)c1ccc(CSc2ccccc2)cc1	CendR NRP1 mod 39.9
Cc1cc2c(c(=O)o1)[C@@]1(C(=O)N(C)c3ccccc31)C1=C(CC(C)(C)CC1=O)O2	none (no result: CRFR2-BP antag, CRFBP-R2 agonist, CendR NRP1 mod)
CC(=O)Nc1ccccc1C(=O)C(=O)O	CendR NRP1 mod 26
C=CCN(Cc1nc(-c2ccc(OC)cc2)no1)C(=O)c1ccc2c(c1)OCO2	none
Cn1c(-c2c(N)n(CCCc3ccccc3)c3nc4ccccc4nc23)nc2ccccc21	none (no result: DDE Tn6 FP inh, DDE Tn7 FP inh, proKLK7 act)
COc1ccc(CC(=O)N2CCN(C(=O)c3ccc4nc(C)n(C5CCCC5)c4c3)CC2)cc1	none (no result: CRFR2-BP antag, CRFBP-R2 agonist, CendR NRP1 mod)
Cc1nc(SCC(N)=O)[nH]c(=O)c1C	none (no result: CRFR2-BP antag, CRFBP-R2 agonist, proKLK7 act, CendR NRP1 mod)
CN(C(=O)CCS(=O)(=O)c1ccc2c(c1)oc(=O)n2C)C1CCCCC1	CRFR2-BP antag 68
Cc1ccc(/C=N/n2c(-c3cccc(Cl)c3)n[nH]c2=S)o1	CRFR2-BP antag 83
O=C1CCC[C@H]2C[C@H](NCc3ccccc3Cl)CC[C@]23CCCN13	none (no result: CRFR2-BP antag, CRFBP-R2 agonist, proKLK7 act, CendR NRP1 mod)
Cc1nc2sc(C(c3ccco3)N3CC(C)OC(C)C3)c(O)n2n1 (stereo not drawn)	CendR NRP1 mod 19.0
Cc1ccc(/C=C2\SC(=S)N(Cc3ccccc3)C2=O)o1	none
CCOC(=O)[C@@]12CN(C(=O)OC(C)(C)C)CC=C1N(Cc1ccc(OC)cc1)C(=O)[C@H]2CC(=O)NCc1cccc(C(F)(F)F)c1	none (no result: CRFR2-BP antag, CRFBP-R2 agonist, CendR NRP1 mod)
O=C(NCc1ccc(F)cc1)c1cnc(-c2ccccn2)nc1C(F)(F)F	CendR NRP1 mod 29
Fc1ccccc1NC(=S)Nc1cccc2cnccc12	CendR NRP1 mod 44
CCCNC(=O)C(Cc1ccccc1)NC(=O)c1ccc(C(C)(C)C)cc1 (stereo not drawn)	CendR NRP1 mod 26
COC(=O)CN1C(c2ccc(Cl)cc2)=Nc2ccc(Cl)cc2C1c1ccccc1 (stereo not drawn)	CRFR2-BP antag 65
Cc1nc2ccc(S(=O)(=O)NCC(=O)N(C)Cc3ccccc3)cc2s1	CendR NRP1 mod 26.0
CCCOc1ccc(OCC(=O)c2[nH]c(C)c(C(C)=O)c2C)cc1	CendR NRP1 mod 41 (no result: DDE Tn6 FP inh, DDE Tn7 FP inh, proKLK7 act)
COc1ccc(CNC(=O)C2(CC3CC(c4ccccc4)=NO3)CCN(C(=O)Cc3ccc(F)cc3)CC2)cc1 (stereo not drawn)	none
Cc1cc(S(=O)(=O)c2ccc([N+](=O)[O-])cn2)ccc1Br	CendR NRP1 mod 22
CN(CCCOC(=O)c1cc2ccccc2o1)C1CN(Cc2cn(Cc3ccccc3C(F)(F)F)nn2)S(=O)(=O)C1 (stereo not drawn)	none (no result: CRFR2-BP antag, CRFBP-R2 agonist, CendR NRP1 mod)
c1ccc(-c2cnc(-c3cccnc3)o2)cc1	none
FC(F)(F)c1ccccc1C(C#Cc1ccccc1)NCc1ccc2c(c1)OCO2 (stereo not drawn)	none (no result: CRFR2-BP antag, CRFBP-R2 agonist, CendR NRP1 mod)
COc1cccc(/C(O)=C2/C(=O)C(=O)N(CCN(C)C)C2c2ccc(Br)cc2)c1 (stereo not drawn)	CendR NRP1 mod 20
Cc1nn(-c2ccccc2)c2c1C(O)CC(C)(C)C2 (stereo not drawn)	none
C[C@@H]1OC(C2CCCCC2)N(C)[C@H]2C[C@H]3c4[nH]c5cccc(-c6cccc(F)c6)c5c4CCN3C(=O)[C@@H]12 (stereo partly drawn)	none (no result: CRFR2-BP antag, CRFBP-R2 agonist, CendR NRP1 mod)
COc1ccc(C(=O)Cn2nnc(-c3ccccc3F)n2)cc1	none
C[C@H]1C2CC(OC(=O)Nc3ccc(F)cc3)C(C2)[C@H]2CCCCN21 (stereo partly drawn)	none (no result: CRFR2-BP antag, CRFBP-R2 agonist, CendR NRP1 mod)
COC(=O)[C@]12C[C@H](CC(=O)N3CCC(c4ccccc4)CC3)C(=O)N(Cc3ccco3)C1=C[C@H](COCc1ccccc1)O[C@@H]2C	none (no result: CRFR2-BP antag, CRFBP-R2 agonist, CendR NRP1 mod)
O=C(NN=C1CCCCCCCCCCC1)c1ccccc1F	CendR NRP1 mod 28
Clc1ccc(-c2cc(-c3nnc4sc(Cc5cccs5)nn34)[nH]n2)cc1	none (no result: CRFR2-BP antag, CRFBP-R2 agonist, CendR NRP1 mod)
Cc1ccc(O)c(C(=O)c2cnc3c(c2)COc2ccccc2-3)c1	CendR NRP1 mod 26
O=C(C1=NN(c2ccccc2)C2C(=O)N(c3ccccc3)C(=O)C12)c1ccccc1 (stereo not drawn)	CRFBP-R2 agonist 68
CC(=O)Nc1nc2nc(-c3ccccc3)cc(-c3ccccc3)n2n1	none
Cc1ccccc1NC(=O)Cc1nc(COC(=O)c2cc([N+](=O)[O-])ccc2NCCO)cs1	CRFR2-BP antag 60.6
C[C@]12c3[nH]c4cc(-c5ccco5)ccc4c3CCN1C(=O)[C@@H](CC(=O)NCCc1ccccn1)C[C@@H]2C(=O)N1CCCCC1	proKLK7 act 178
O=C(CC1C=CCC1)OCCN1CCN(C2CN(Cc3cn(Cc4ccccc4Cl)nn3)S(=O)(=O)C2)CC1 (stereo not drawn)	none (no result: CRFR2-BP antag, CRFBP-R2 agonist, CendR NRP1 mod)
CCC(=O)Nc1ccc2c(c1)C(=O)N(C)[C@@H]1CC[C@@H](CC(=O)NCc3ccc(OC)cc3)O[C@H]1CO2	none (no result: CRFR2-BP antag, CRFBP-R2 agonist, CendR NRP1 mod)
COc1ccc(S(=O)(=O)Nc2c(C)n(C)n(-c3ccccc3)c2=O)cc1C(=O)O	CRFR2-BP antag 51
Cc1ccc(N2C(=O)c3cccc4c(C(=O)O)ccc(c34)C2=O)cc1	none (no result: CRFR2-BP antag, CRFBP-R2 agonist, CendR NRP1 mod)
CC(C)CN1C(=O)C[C@]2(C(=O)N(C)c3ccc(NS(=O)(=O)C4CC4)cc32)C1c1ccccc1 (stereo partly drawn)	none (no result: CRFR2-BP antag, CRFBP-R2 agonist, CendR NRP1 mod)
CCN1C(=O)C2C(c3ccccc3F)NC(Cc3ccc(O)cc3)(C(=O)OC)C2C1=O (stereo not drawn)	none
COc1ccc(C2CC(c3ccc(Br)cc3)=NN2C(=O)CCC(=O)O)cc1OC (stereo not drawn)	CRFR2-BP antag 56
CCCC(=NCC(=O)O)C1=C(O)C(C(=O)OC)C(C)(C)CC1=O (stereo not drawn)	CRFR2-BP antag 61
C[C@]12c3[nH]c4ccccc4c3CCN1C(=O)C(CC(=O)NCC13CC4CC(CC(C4)C1)C3)C[C@@H]2C(=O)N1CCOCC1 (stereo partly drawn)	CRFBP-R2 agonist 55
COc1ccc(OC)c(/C=N/NC(=O)CC(=O)NCc2ccccc2)c1	none
